Results as given in ChEMBL document CHEMBL1126690, “2'-substituted chalcone derivatives as inhibitors of interleukin-1 biosynthesis” (J Med Chem, 1993).

Legend:
Type in all cases: functional
Mus musculus = assay: In vivo activity expressed as percentage survival at 600 mg/kg in mouse septic shock model
Method in brief: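 Female C57Bl/6 mice (18–20 g), groups of 10, given LPS ip (E. coli 0127:B8, in 0.9% saline, 40 mg/kg). Compound in 0.25% methylcellulose (beadmilled 60 min) dosed orally by gavage 20 min later (0.1 mL/g), then every 4 h for 24 h; vehicle controls. Deaths recorded over 3 days; percent survival, χ² at p<0.05, mean of three experiments.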

Homo sapiens [1] = species: Homo sapiens; assay: (§1) Inhibition of the production of Interleukin-1-beta from human peripheral blood monocytes stimulated with lipopolysaccharide (LPS)
Method in brief: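 Drug in DMSO (1.0 μL) added, 60 min preincubation, then LPS (Salmonella typhimurium; 1.0 μg/mL stock, 20 μL/well). After 20 h, supernatant IL-1β by ELISA; MTT viability on cells.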

Homo sapiens [2] = species: Homo sapiens; assay: (§2) Inhibition of the production of Interleukin-1-beta from human peripheral blood monocytes stimulated with lipopolysaccharide (LPS) at 10 uM
Method in brief: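 Elutriated human monocytes in RPMI 1640 + 5% FBS, drug added in DMSO 60 min before LPS (Salmonella typhimurium). Tested at 10 μM, the highest concentration assayed. After 20 h, supernatant IL-1β measured by ELISA in duplicate; percent inhibition vs control; MTT viability checked.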

Homo sapiens [3] = species: Homo sapiens; assay: as §2; remark: listed apart in the source
Homo sapiens [4] = species: Homo sapiens; assay: Inhibition of the production of Interleukin-1-beta from human peripheral blood monocytes stimulated with lipopolysaccharide (LPS).
Method in brief: (§3)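 Human monocytes elutriated from whole blood, 2×10^6 cells/well in RPMI 1640 + 5% FBS. Drug in DMSO (1.0 μL) added, 60 min preincubation, then LPS (Salmonella typhimurium; 1.0 μg/mL stock, 20 μL/well). After 20 h, supernatant IL-1β by ELISA; MTT viability on cells.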

Homo sapiens [5] = species: Homo sapiens; assay: as §1; method in brief: as §3; remark: listed apart in the source

Structure (SMILES) | IC50 (Homo sapiens [1]) [µM] | further results
COc1cc(OC)c(C(=O)/C=C/c2ccc(C(=O)Nc3cccnc3)cc2)c(OC)c1 | 0.793 | survival at 600 mg/kg (Mus musculus): 50%
COc1ccccc1C(=O)/C=C/c1ccccc1 | 2.23 | –
COc1cc(OC)c(C(=O)/C=C/c2ccc(C(=O)Nc3ccccc3)cc2)c(OC)c1 | 0.803 | –
COc1cc(OC)c(C(=O)/C=C/c2ccc(C(=O)N(C)C)cc2)c(OC)c1 | 2.8 | –
COc1cc(OC)c(C(=O)/C=C/c2ccc(C(=O)Nc3nccs3)cc2)c(OC)c1 | 0.355 | survival at 600 mg/kg (Mus musculus): 55%
O=C(/C=C/c1ccccc1)c1ccccc1NS(=O)(=O)C(F)(F)F | 5.85 | –
COc1cc(OC)c(NC(=O)/C=C/c2ccccc2)c(OC)c1 | – | inhibition at 10 µM (Homo sapiens [2]): 0%
O=C(/C=C/c1ccccc1)c1c(Cl)cccc1Cl | 1.08 | –
CCOc1ccc(C(=O)/C=C/c2ccccc2)cc1 | – | inhibition at 10 µM (Homo sapiens [3]): 15%
O=C(/C=C/c1ccccc1)c1ccc(O)cc1 [4'-HYDROXYCHALCONE] | 6.13 | –
CN(C)c1ccccc1C(=O)/C=C/c1ccccc1 | 1.77 | –
CCOc1ccccc1C(=O)/C=C/c1ccccc1 | 0.609 | –
COc1ccc(C(=O)/C=C/c2ccccc2)c(OC)c1OC | 1.71 | –
COc1cc(OC)c(C(=O)/C=C/c2c(F)cccc2F)c(OC)c1 | 1.29 | –
COc1cccc(OC)c1C(=O)/C=C/c1ccccc1 | 1.15 | –
COc1cc(OC)c(C(=O)/C=C/c2ccncc2)c(OC)c1 | 0.592 | –
O=C(/C=C/c1ccccc1)c1c2ccccc2cc2ccccc12 | 1.41 | –
O=C(/C=C/c1ccccc1)c1ccccc1 [CHALCONE] | 6.28 | –
Cc1cc(C)c(C(=O)/C=C/c2ccccc2)c(C)c1 | 6.5 | –
COc1cc(OC)c(C(=O)/C=C/c2cccc(C(=O)Nc3ccccc3)c2)c(OC)c1 | 0.577 | –
COc1cc(OC)c(C/C=C/c2ccccc2)c(OC)c1 | – | inhibition at 10 µM (Homo sapiens [2]): 0%
COc1cc(OC)c(C(=O)C=C(c2ccccc2)c2ccccc2)c(OC)c1 | – | inhibition at 10 µM (Homo sapiens [3]): 0%
COc1cccc(/C=C/C(=O)c2ccccc2)c1OC | 2 | –

Structure (SMILES) | IC50 (Homo sapiens [1]) [µM] | further results
COc1cc(C(=O)/C=C/c2ccc(N(C)C)cc2)cc(OC)c1OC | – | inhibition at 10 µM (Homo sapiens [2]): 0%
COc1ccc(C(=O)/C=C/c2ccccc2)cc1OC [3',4'-DIMETHOXYCHALCONE] | – | inhibition at 10 µM (Homo sapiens [3]): 44%
COC(=O)c1ccccc1C(=O)/C=C/c1ccccc1 | 1.95 | survival at 600 mg/kg (Mus musculus): 20%
COc1cc(OC)c(C(=O)/C=C/c2cccnc2)c(OC)c1 | 1.33 | –
O=C(/C=C/c1ccccc1)c1ccccc1OCc1ccccc1 | 2.23 | –
COC(=O)c1ccccc1C(=O)/C=C/c1ccc(C(=O)Nc2nccs2)cc1 | 2.03 | survival at 600 mg/kg (Mus musculus): 30%
COC(=O)c1cccc(/C=C/C(=O)c2c(OC)cc(OC)cc2OC)c1 | 1.65 | –
COc1cc(OC)c(C(=O)/C=C/c2ccc(C(=O)O)cc2)c(OC)c1 | 6.23 | –
O=C(/C=C/c1ccccc1)c1ccccc1[N+](=O)[O-] | 1.52 | –
CN(C)C(=O)c1ccccc1C(=O)/C=C/c1ccccc1 | 5.5 | –
CCOc1ccccc1C(=O)/C=C/c1ccncc1 | 1.65 | –
COc1cc(OC)c(C(=O)/C=C/c2ccnc3ccccc23)c(OC)c1 | 0.311 | –
CS(=O)(=O)Nc1ccccc1C(=O)/C=C/c1ccccc1 | – | inhibition at 10 µM (Homo sapiens [2]): 0%
O=C(/C=C/c1ccccc1)c1ccccc1C(F)(F)F | 0.748 | –
O=C(/C=C/c1ccccc1)c1ccc([N+](=O)[O-])cc1 | – | inhibition at 10 µM (Homo sapiens [3]): 0%
COc1cc(OC)c(C(=O)/C(C)=C/c2ccccc2)c(OC)c1 | 5.17 | –
COc1cc(OC)c(C(=O)/C=C/c2ccc(C(=O)N(C)c3nccs3)cc2)c(OC)c1 | 1.01 | –
COc1cc(OC)c(C(=O)/C=C/c2ccccn2)c(OC)c1 | 0.596 | –
COC(=O)c1ccc(C(=O)/C=C/c2ccccc2)cc1 | – | inhibition at 10 µM (Homo sapiens [3]): 5%
O=C(/C=C/c1ccccc1)c1ccccc1O [2'-HYDROXYCHALCONE] | 4.3 | –
COc1cc(OC)c(C(=O)CCc2ccccc2)c(OC)c1 | – | inhibition at 10 µM (Homo sapiens [2]): 0%
O=C(O)c1ccccc1C(=O)/C=C/c1ccccc1 | – | inhibition at 10 µM (Homo sapiens [3]): 37%
O=C(/C=C/c1ccccc1)c1ccccc1Br | 1.66 | –

Structure (SMILES) | IC50 (Homo sapiens [1]) [µM] | further results
COc1cc(C(=O)/C=C/c2ccccc2)cc(OC)c1OC | 1.84 | –
COc1ccc(C(=O)/C=C/c2ccccc2)cc1 [4'-METHOXYCHALCONE] | – | inhibition at 10 µM (Homo sapiens [3]): 29%
CC(=O)Nc1ccccc1C(=O)/C=C/c1ccccc1 | 1.73 | –
COc1cc(OC)c(C(=O)/C=C/c2nccn2C)c(OC)c1 | 3.8 | –
O=C(/C=C/c1ccccc1)c1ccccn1 | 6.2 | –
COc1cccc(C(=O)/C=C/c2ccccc2)c1OC | 1.67 | –
COc1cc(OC)c(C(=O)c2ccc(-c3ccccc3)cc2)c(OC)c1 | – | inhibition at 10 µM (Homo sapiens [2]): 26%
COc1cc(OC)c(C(=O)/C=C/c2cccc(C(=O)O)c2)c(OC)c1 | 6.76 | –
COc1cc(OC)c(C(=O)NCc2ccccc2)c(OC)c1 | – | inhibition at 10 µM (Homo sapiens [2]): 0%
COc1cc(OC)c(C(=O)/C=C/c2ccccc2)c(OC)c1 | – | IC50 (Homo sapiens [4]): 1.25 µM
COc1cc(OC)c(C(=O)/C=C/c2cnccn2)c(OC)c1 | 0.693 | –
COC(=O)c1ccc(/C=C/C(=O)c2c(OC)cc(OC)cc2OC)cc1 | 1.93 | –
O=C(Nc1nccs1)c1ccc(/C=C/C(=O)c2ccccc2C(=O)O)cc1 | – | inhibition at 10 µM (Homo sapiens [2]): 22%
COc1cc(OC)c(C(=O)/C=C/c2cccc(C(=O)Nc3nccs3)c2)c(OC)c1 | 0.503 | –
COc1cc(OC)c(C(=O)/C=C/c2cccc(C(=O)Nc3cccnc3)c2)c(OC)c1 | 1.63 | –
COc1ccc(/C=C/C(=O)c2ccccc2)cc1OC | 2.33 | –
COc1cccc(/C=C/C(=O)c2c(OC)cc(OC)cc2OC)c1 | 1.8 | –
O=C(/C=C/c1ccccc1)c1cccs1 | 5.75 | –
COc1cc(OC)c(C(=O)/C=C(\C)c2ccccc2)c(OC)c1 | – | inhibition at 10 µM (Homo sapiens [3]): 0%
COc1cc(OC)c(C(O)/C=C/c2ccccc2)c(OC)c1 (configuration not stated) | 5.4 | –
COc1cc(OC)c(C(=O)/C=C/c2ccc(C(N)=O)cc2)c(OC)c1 | 1.79 | –
COc1cc(OC)c(C(/C=C/c2ccccc2)=N/O)c(OC)c1 | – | Inhibition (Homo sapiens [5]): 34%
